What was measured:
[1] = target: T1, Fatty-acid amide hydrolase 1 (Rattus norvegicus, UniProt P97612); assay: Inhibition of FAAH in Wistar rat brain assessed as by liquid scintillation counting
T1 sequence (P97612 whole entry): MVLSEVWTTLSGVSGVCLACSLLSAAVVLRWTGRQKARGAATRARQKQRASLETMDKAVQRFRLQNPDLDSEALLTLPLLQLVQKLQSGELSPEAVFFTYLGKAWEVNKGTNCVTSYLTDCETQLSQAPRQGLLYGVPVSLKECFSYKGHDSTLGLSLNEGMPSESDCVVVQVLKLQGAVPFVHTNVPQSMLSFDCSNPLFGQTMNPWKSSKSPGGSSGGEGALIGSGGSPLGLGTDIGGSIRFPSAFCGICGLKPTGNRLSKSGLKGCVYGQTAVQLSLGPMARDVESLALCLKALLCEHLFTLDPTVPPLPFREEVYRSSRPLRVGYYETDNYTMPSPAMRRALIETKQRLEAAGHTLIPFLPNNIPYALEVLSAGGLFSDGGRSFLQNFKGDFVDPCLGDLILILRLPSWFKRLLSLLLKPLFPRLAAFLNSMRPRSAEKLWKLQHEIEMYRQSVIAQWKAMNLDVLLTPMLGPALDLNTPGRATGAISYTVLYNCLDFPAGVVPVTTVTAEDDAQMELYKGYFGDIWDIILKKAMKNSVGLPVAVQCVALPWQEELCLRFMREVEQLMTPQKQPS
Outline: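 Rat cerebrum homogenate (8-week male Wistar, whole brain minus cerebellum, 10,000g supernatant in 0.1 M K phosphate pH 7.4) as enzyme, 18 µg protein. Preincubated with compound 10 min at 37 °C, then 2 μM [³H]AEA (ethanolamine 1-³H) added for 10 min at 37 °C. Buffer has 0.5% BSA, DMSO up to 5%. Stopped with EtOAc. Aqueous [³H]ethanolamine counted. Three independent experiments in duplicate; IC50 by nonlinear regression.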

[2] = target: T2, Monoglyceride lipase (Homo sapiens) (UniProt Q99685); assay: Inhibition of human recombinant MGL by liquid scintillation counting; conditions: concentration not given here
T2 sequence (whole entry): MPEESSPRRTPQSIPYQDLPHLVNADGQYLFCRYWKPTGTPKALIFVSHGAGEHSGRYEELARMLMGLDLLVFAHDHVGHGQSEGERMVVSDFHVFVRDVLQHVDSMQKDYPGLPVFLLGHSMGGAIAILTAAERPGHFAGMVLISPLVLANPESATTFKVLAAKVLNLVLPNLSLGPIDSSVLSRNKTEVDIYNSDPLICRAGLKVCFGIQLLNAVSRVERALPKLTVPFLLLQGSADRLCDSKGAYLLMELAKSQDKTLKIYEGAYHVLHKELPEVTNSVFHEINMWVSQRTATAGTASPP
Outline: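 hrMGL preincubated with compound 10 min at 37 °C in 50 mM Tris-HCl pH 7.4, 1 mM EDTA, 0.5% BSA, DMSO ≤5%. Then [³H]2-oleoylglycerol (glycerol-1,2,3-³H) added to 50 μM final for 10 min at 37 °C. Stopped with EtOAc. Aqueous-phase [³H]glycerol counted by liquid scintillation.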

[3] = target: T3, Monoglyceride lipase (Rattus norvegicus) (UniProt Q8R431); assay: Inhibition of MGL in Wistar rat cerebellar membrane at 100 uM by reversed-phase HPLC relative to control; assay type: cell membranes; conditions: Cerebellum
T3 sequence (whole entry): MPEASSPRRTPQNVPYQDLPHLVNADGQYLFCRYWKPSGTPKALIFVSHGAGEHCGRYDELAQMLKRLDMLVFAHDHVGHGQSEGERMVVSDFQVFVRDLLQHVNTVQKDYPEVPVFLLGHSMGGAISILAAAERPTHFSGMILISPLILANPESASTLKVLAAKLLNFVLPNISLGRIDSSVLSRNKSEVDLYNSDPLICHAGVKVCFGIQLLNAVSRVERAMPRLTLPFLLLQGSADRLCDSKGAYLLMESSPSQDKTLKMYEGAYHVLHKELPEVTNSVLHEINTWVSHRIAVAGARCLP
Outline: (§1)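 Cerebellar membranes from 4-week male Wistar rats. 10 µg protein preincubated with compound 30 min at 25 °C in Tris-HCl pH 7.4, EDTA, 0.5% BSA, 1.25% DMSO. Incubation 90 min at 25 °C with 5 µg protein and 50 μM 2-AG (100 mM NaCl, 5 mM MgCl₂). Stopped with acidified acetonitrile at 0 and 90 min. Arachidonic acid by C18 HPLC, UV 211 nm. Activity as % of control, n = 2.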

[4] = target: T3, Monoglyceride lipase (Rattus norvegicus); assay: Inhibition of MGL in Wistar rat cerebellar membrane at 1 uM by reversed-phase HPLC relative to control; assay type: cell membranes; conditions: Cerebellum; outline: as §1

IC50 [1] [nM]	inhibition [2] [%]	inhibition [3] [%]	inhibition [4] [%]	Structure (SMILES)
73	13	–	–	C[C@@H]1CN=C(c2cccc(OC(=O)NC3CCCCC3)c2)O1
4500	18	–	–	CCCNC(=O)Oc1cccc(-c2nc3ncncc3o2)c1
33	–	32	–	CCCNC(=O)Oc1cccc(C2=NCCO2)c1
13	–	–	10	O=C(NC1CCCC1)Oc1cccc(C2=NCCO2)c1
2100	–	17	–	O=C(NC1CCCCC1)Oc1cccc(C2=N[C@@H](Cc3ccccc3)CO2)c1
6.8	14	–	–	C[C@H]1CN=C(c2cccc(OC(=O)NC3CCCCC3)c2)O1
590	–	14	–	O=C(NC1CCCCC1)Oc1cccc(C2=N[C@H](Cc3ccccc3)CO2)c1
110	–	28	–	C[C@H]1COC(c2cccc(OC(=O)NC3CCCC3)c2)=N1
3000	–	26	–	CCCNC(=O)Oc1cccc(-c2nc3ccccc3o2)c1
90	–	35	–	COC(=O)[C@H]1COC(c2cccc(OC(=O)NC3CCCCC3)c2)=N1
51	–	28	–	C[C@H]1COC(c2cccc(OC(=O)NC3CCCCC3)c2)=N1
1.2	–	22	–	O=C(NC1CCCCC1)Oc1cccc(C2=NCCO2)c1
9.4	–	25	–	COC(=O)[C@@H]1COC(c2cccc(OC(=O)NC3CCCCC3)c2)=N1
680	–	29	–	CCCNC(=O)Oc1cccc(-c2nc3ncccc3o2)c1
16	–	16	–	C[C@@H]1COC(c2cccc(OC(=O)NC3CCCCC3)c2)=N1
1900	–	25	–	O=C(NC1CCCCC1)Oc1cccc(C2=N[C@@H](Cc3c[nH]c4ccccc34)CO2)c1
46	–	20	–	CC1(C)COC(c2cccc(OC(=O)NC3CCCCC3)c2)=N1
65	–	28	–	CC1(C)COC(c2cccc(OC(=O)NC3CCCC3)c2)=N1

Reference: ChEMBL document CHEMBL1154092, “Chiral 3-(4,5-dihydrooxazol-2-yl)phenyl alkylcarbamates as novel FAAH inhibitors: Insight into FAAH enantioselectivity by molecular docking and interaction fields” (Eur J Med Chem, 2009)
